{"data": "Measured values from different studies", "read-out": "cell growth or viability", "note": "Protocols differ between the studies behind these lines."}
{"SMILES": "Cc1ccc(CN2C(=O)C(=Nc3cccc(C)c3)c3ccccc32)cc1", "cell line": "L02", "method": "MTT", "time": "48 h", "endpoint": "IC50", "result": "10.3 µM"}
{"SMILES": "C[C@H](Oc1nccc(-c2noc3c2CCC[C@@]32CCCc3sc(N)c(C#N)c32)n1)[C@@H]1CCCN1C", "cell line": "BaF3", "time": "72 h", "endpoint": "EC50", "result": "0.042 µM"}
{"SMILES": "C[C@H](Nc1ccc2c(c1)OCCn1cc(N3C(=O)OC[C@H]3C(F)F)nc1-2)C(N)=O", "cell line": "MFM-223", "method": "ATP luminescence", "time": "5 days", "endpoint": "EC50", "result": "1.39 µM"}
{"SMILES": "C[C@H]1CNCCN1c1nccc(-c2noc([C@@]3(C)CCCc4sc(N)c(C#N)c43)n2)n1", "cell line": "BaF3", "time": "72 h", "endpoint": "EC50", "result": "1.58 µM"}
{"SMILES": "Cc1ncsc1-c1ccc(CNC(=O)[C@@H]2C[C@@H](O)CN2C(=O)[C@@H](NC(=O)COCCOCCOCCNC(=O)C[C@@H]2N=C(c3ccc(Cl)cc3)c3c(sc(C)c3C)-n3c(C)nnc32)C(C)(C)C)cc1", "cell line": "HCC1806", "method": "MTT", "time": "6 days", "endpoint": "IC90", "result": "0.81 µM"}
{"SMILES": "Cc1ccc(CN2C(=O)C(=Nc3c(C(C)C)cccc3C(C)C)c3ccccc32)cc1", "cell line": "L02", "method": "MTT", "time": "48 h", "endpoint": "IC50", "result": "177 µM"}
{"SMILES": "C[C@H]1CN(C)CCN1c1nccc(-c2noc3c2CCC[C@@]32CCCc3sc(N)c(C#N)c32)n1", "cell line": "BaF3", "time": "72 h", "endpoint": "EC50", "result": "0.479 µM"}
{"SMILES": "Cc1nc(Nc2ncc(C(=O)Nc3c(C)cccc3Cl)s2)cc(N2CC[C@H](O)C2)n1", "cell line": "REH", "method": "ATP luminescence", "concentration": "10 µM", "time": "72 h", "endpoint": "inhibition", "result": "32%"}
{"SMILES": "O=C1Nc2ccccc2C1=Nc1ccccc1Br", "cell line": "L02", "method": "MTT", "time": "48 h", "endpoint": "IC50", "result": "31.4 µM"}
